The source made the active and inactive calls. No cut-off for these calls is given here.
Experiments:
HEY = experiment: Cytotoxicity against human HEY cells after 72 hrs by MTT assay; assay type: functional, cell-based
In short: (§1)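 Cells were attached overnight, then continuously exposed to drug for 72 h. MTT (0.5 mg/mL final) was added for 4 h at 37 °C, formazan dissolved in DMSO, and A570 read; all in triplicate. IC50 came from log(concentration) vs % cells killed. Media: RPMI-1640 for HT29, HCT116 p53+/+ and p53−/−, and HEY; DMEM for MDA-MB-435 and UMUC3; all with 10% FBS, 37 °C, 5% CO₂.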

MDA-MB-435 [1] = experiment: Cytotoxicity against human MDA-MB-435 cells after 72 hrs by MTT assay; assay type: functional, cell-based; conditions: MDA-MB-435, 72 h; in short: as §1
MDA-MB-435 [2] = experiment: Cytotoxicity against human MDA-MB-435 cells at 1 uM after 24 hrs using crystal violet staining by colony formation assay; assay type: functional, cell-based
In short: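 Cells were plated at 1000 per well, attached overnight, and exposed to 1 μM for 24 h. They were then washed and grown in fresh medium for 8–10 days until colonies formed, fixed in 1% glutaraldehyde for 30 min, and stained with 2% crystal violet for 30 min. Vehicle was DMSO.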

NCI/ADR-RES = experiment: Cytotoxicity against human NCI/ADR-RES cells after 72 hrs by MTT assay; assay type: functional, cell-based
HT-29 = experiment: Cytotoxicity against human HT-29 cells after 72 hrs by MTT assay; assay type: functional, cell-based; conditions: HT-29, 72 h; in short: as §1
[3] = Octanol-water distribution coefficient, log P of the compound; assay type: physicochemical
5637 = experiment: Cytotoxicity against human 5637 cells after 72 hrs by MTT assay; assay type: functional, cell-based; conditions: Homo sapiens, 5637, 72 h
UMUC3 = experiment: Cytotoxicity against human UM-UC-3 cells after 72 hrs by MTT assay; assay type: functional, cell-based; conditions: UMUC3, 72 h; in short: as §1
HCT-116 [4] = experiment: Cytotoxicity against p53 deficient human HCT116 cells […] after 72 hrs by MTT assay; assay type: functional, cell-based; conditions: HCT-116, 72 h; in short: as §1
HCT-116 [5] = experiment: Cytotoxicity against human HCT116 cells […] after 72 hrs by MTT assay; assay type: functional, cell-based; conditions: HCT-116, 72 h; in short: as §1
MDA-MB-435 [6] = experiment: Increase of mitochondrial superoxide accumulation in human MDA-MB-435 cells at IC50 to 3 times IC50 after 24 hrs by flow cytometry; assay type: functional, cell-based
In short: (§2)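 Cells were drug-treated at two concentrations for 24 h, then loaded with 5 μM MitoSOX Red for 10 min at 37 °C and washed three times in HBSS. Cells were either viewed by fluorescence microscopy or trypsinized, washed twice in HBSS and read by flow cytometry; untreated cells served as control.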

MDA-MB-435 [7] = experiment: Increase of mitochondrial superoxide accumulation in human MDA-MB-435 cells at IC50 to 3 times IC50 after 24 hrs by fluorescence microscopic analysis; assay type: functional, cell-based; in short: as §2
MDA-MB-435 [8] = experiment: Increase of reactive oxygen species accumulation in human MDA-MB-435 cells at IC50 to 3 times IC50 after 24 hrs by fluorescence microscopic analysis; assay type: functional, cell-based
MDA-MB-435 [9] = experiment: Increase of mitochondrial superoxide accumulation in human MDA-MB-435 cells at 1.5 uM after 24 hrs by fluorescence microscopic analysis; assay type: functional, cell-based
In short: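 MDA-MB-435 cells (DMEM, 10% FBS, 37 °C, 5% CO₂) treated 24 h, then loaded with 5 μM MitoSOX Red mitochondrial superoxide indicator for 10 min at 37 °C; washed three times with HBSS to remove excess dye and viewed under a fluorescence microscope for mitochondrial superoxide staining pattern, compared with untreated cells.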

| Compound | IC50 (HEY) | IC50 (MDA-MB-435 [1]) | Activity (MDA-MB-435 [2]) | IC50 (NCI/ADR-RES) | IC50 (HT-29) | logP [3] | IC50 5637 | IC50 (UMUC3) | IC50 (HCT-116 [4]) | IC50 (HCT-116 [5]) | Activity (MDA-MB-435 [6]) | Activity (MDA-MB-435 [7]) | Activity (MDA-MB-435 [8]) | Activity (MDA-MB-435 [9]) |
| --- | --- | --- | --- | --- | --- | --- | --- | --- | --- | --- | --- | --- | --- | --- |
| C#CC(=O)N(c1cccc(C(F)(F)F)c1)C(C(=O)NC1CCCC1)c1ccc(F)cc1 (centres undefined) | 2.4 µM | 5.2 µM | Active | 0.4 µM | 4.8 µM | 4.38 | 0.5 µM | 8 µM | 6.9 µM | 7.5 µM | – | – | – | – |
| C#CC(=O)N(c1cccc(C(F)(F)F)c1)C(C(=O)NCc1ccccc1)c1cccs1 (centres undefined) | 7.1 µM | 4.2 µM | Active | 0.7 µM | 7.3 µM | 3.86 | 1.2 µM | > 20 µM | 16.1 µM | 9 µM | – | – | – | – |
| C#CC(=O)N(c1ccccc1)C(C(=O)NC1CCCCC1)c1cccs1 (centres undefined) | > 10 µM | > 10 µM | Active | 1.3 µM | > 10 µM | 3.07 | 3.5 µM | > 20 µM | > 20 µM | 14 µM | Active | Active | – | – |
| C#CC(=O)N(c1ccc(OC)c(OC)c1)C(C(=O)NC1CCCC1)c1cccs1 (centres undefined) | 3.4 µM | 2 µM | Active | 0.9 µM | 5.5 µM | 2.26 | 2 µM | > 20 µM | 9.6 µM | 7.7 µM | – | – | – | – |
| C#CC(=O)N(c1ccc(OC)cc1OC)C(C(=O)NC1CCCC1)c1cccs1 (centres undefined) | 4.1 µM | 1.7 µM | Active | 0.4 µM | 2.3 µM | 2.26 | 1.7 µM | > 20 µM | 7 µM | 6.9 µM | – | – | – | – |
| C#CC(=O)N(c1ccc2c(c1)OCCO2)C(C(=O)NC1CCCC1)c1ccccc1 (centres undefined) | 4.1 µM | 1.8 µM | Active | 0.3 µM | 3.2 µM | 2.62 | 1.9 µM | > 20 µM | > 20 µM | 17.3 µM | – | – | – | – |
| C#CC(=O)N(c1ccccc1F)C(C(=O)NC1CCCCC1)c1ccccc1F (centres undefined) | 5.6 µM | 6.5 µM | Active | 0.4 µM | 7.7 µM | 4.17 | 2.1 µM | > 20 µM | 10.1 µM | 11.9 µM | – | – | – | – |
| C#CC(=O)N(c1ccc2ccccc2c1)C(C(=O)NC1CCCC1)c1ccccc1 (centres undefined) | 1.7 µM | 7.3 µM | Active | 0.3 µM | 4.9 µM | 4.11 | 0.5 µM | > 20 µM | 7.4 µM | 6.8 µM | – | – | – | – |
| O=C(O)c1ccccc1C1c2cc(Cl)c(O)cc2Oc2cc(O)c(Cl)cc21 | – | – | – | – | – | – | – | – | – | – | – | – | inactive | – |
| C#CC(=O)N(c1cc(OC)cc(OC)c1)C(C(=O)NC1CCCC1)c1ccc(OC)cc1 (centres undefined) | 2.3 µM | 2.4 µM | Active | 0.3 µM | 2.1 µM | 2.33 | 1.9 µM | > 20 µM | > 20 µM | 15 µM | – | – | – | – |
| CC(=O)O[C@H]1C(=O)[C@@]2(C)[C@H]([C@H](OC(=O)c3ccccc3)[C@]3(O)C[C@H](OC(=O)[C@H](O)[C@@H](NC(=O)c4ccccc4)c4ccccc4)C(C)=C1C3(C)C)[C@]1(OC(C)=O)CO[C@@H]1C[C@@H]2O [PACLITAXEL] | – | – | Active | – | – | 0.54 | – | – | – | – | – | – | – | inactive |
| CC[C@@]1(O)C(=O)OCc2c1cc1n(c2=O)Cc2cc3ccccc3nc2-1 [CAMPTOTHECIN] | – | – | – | – | – | 1.67 | – | – | – | – | – | – | – | – |
| C#CC(=O)N(c1cccc(C(F)(F)F)c1)C(C(=O)NC1CCCCC1)c1cccs1 (centres undefined) | 5.2 µM | 6.9 µM | Active | 0.4 µM | 6 µM | 3.88 | 1.6 µM | > 20 µM | 10.4 µM | 8.3 µM | – | – | – | – |
| C#CC(=O)N(Cc1ccco1)C(C(=O)NC1CCCC1)c1ccccc1F (centres undefined) | 4.3 µM | 1.7 µM | Active | 1.2 µM | > 10 µM | 2.39 | 2.9 µM | > 20 µM | 13 µM | 10.5 µM | – | – | – | – |
| C#CC(=O)N(Cc1ccc2c(c1)OCO2)C(C(=O)NCc1ccccc1)c1ccccc1F (centres undefined) | > 10 µM | > 10 µM | Active | 1.3 µM | > 10 µM | 3.32 | 2.8 µM | > 20 µM | > 20 µM | > 10 µM | – | – | – | – |
| C#CC(=O)N(c1ccc(-n2cnnn2)c(C)c1)C(C(=O)NC1CCCC1)c1ccccc1 (centres undefined) | 1.9 µM | 0.6 µM | Active | 1 µM | 1.5 µM | 3.54 | 0.4 µM | 7.8 µM | 5.7 µM | 7.2 µM | – | – | – | – |
| COc1cccc2c1C(=O)c1c(O)c3c(c(O)c1C2=O)C[C@@](O)(C(=O)CO)C[C@@H]3O[C@H]1C[C@H](N)[C@H](O)[C@H](C)O1 [DOXORUBICIN] | – | – | Active | – | – | -0.82 | – | – | – | – | – | – | – | – |
| C#CC(=O)N(c1cccc(OC)c1)C(C(=O)NC1CCCC1)c1cccs1 (centres undefined) | 1.9 µM | 1.7 µM | Active | 0.3 µM | 2.3 µM | 2.55 | 0.3 µM | 6.9 µM | 5.6 µM | 7.2 µM | – | – | – | – |
| C#CC(=O)N(c1cc(OC)ccc1OC)C(C(=O)NC1CCCC1)c1cccs1 (centres undefined) | 1.5 µM | 0.5 µM | Active | 0.3 µM | 1.6 µM | 2.26 | 0.3 µM | 5.7 µM | 4.7 µM | 5.7 µM | – | – | – | – |
